In ChEMBL document CHEMBL4350958, “Rational Design of Short Peptide Variants by Using Kunitzin-RE, an Amphibian-Derived Bioactivity Peptide, for Acquired Potent Broad-Spectrum Antimicrobial and Improved Therapeutic Potential of Commensalism Coinfection of Pathogens” (J Med Chem, 2019):

Key:
Escherichia coli [1] = assay: Antibacterial activity against Escherichia coli 078 measured after 24 hrs; format: functional
Procedure, shortened: (§1)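 Broth microdilution adapted from NCCLS. Mid-log bacteria were diluted in MHB to a final (0.5–1) × 10^5 CFU mL−1. Peptides were serially diluted in 0.2% BSA and mixed with an equal volume of cells. After 24 h at 37 °C, MIC was read at A492 as the lowest concentration inhibiting 95% of growth. At least three independent experiments, each with three technical replicates.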

Escherichia coli [2] = assay: Antibacterial activity against Escherichia coli ATCC 25922 measured after 18 to 24 hrs in presence of KCl; format: functional
Staphylococcus aureus [3] = assay: Antibacterial activity against Staphylococcus aureus ATCC 29213 measured after 18 to 24 hrs in presence of CaCl2; format: functional
Escherichia coli [4] = assay: Antibacterial activity against Escherichia coli ATCC 25922 measured after 18 to 24 hrs in presence of NaCl; format: functional
Candida parapsilosis = assay: Antifungal activity against Candida parapsilosis cgmcc2.3989 measured after 48 hrs by broth microdilution method; format: functional
Procedure, shortened: (§2)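 Modified CLSI M27-A2 microdilution. Yeast colonies were diluted in MOPS-buffered RPMI 1640 to a final (0.5–1) × 10^3 CFU mL−1 and mixed with an equal volume of peptide serially diluted in 0.2% BSA. After 48 h at 28 °C, MIC was read at A492 as the lowest concentration inhibiting 95% of growth. At least three independent experiments, each with three technical replicates.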

Candida albicans [5] = assay: Antifungal activity against Candida albicans cgmcc2.2086 measured after 48 hrs by broth microdilution method; format: functional; procedure, shortened: as §2
Candida albicans [6] = assay: Antifungal activity against Candida albicans cgmcc2.2086 measured after 48 hrs in presence of FeCl by broth microdilution method; format: functional
Staphylococcus aureus [7] = assay: Antibacterial activity against Staphylococcus aureus ATCC 29213 measured after 18 to 24 hrs in presence of NaCl; format: functional
Escherichia coli [8] = assay: Bactericidal activity against Escherichia coli K99 incubated for 24 hrs followed by replating on agar plate and measured after overnight incubation; format: functional; conditions: for MBC: K99, 24 h, read-out: MBC>99.9
Procedure, shortened: (§3)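 Mid-log bacteria diluted in MHB to (0.5–1) × 10^5 CFU/mL and mixed 1:1 with peptide serially diluted in 0.2% BSA. After 24 h at 37 °C, 50 μL of each mixture was plated on agar and incubated overnight. MBC taken as the lowest concentration killing >99.9% of cells. At least three independent experiments, each with three technical replicates.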

Escherichia coli [9] = assay: Antibacterial activity against Escherichia coli K99 measured after 24 hrs; format: functional; procedure, shortened: as §1
Candida albicans [10] = assay: Antifungal activity against Candida albicans cgmcc2.2086 measured after 48 hrs in presence of NaCl by broth microdilution method; format: functional
Candida albicans [11] = assay: Antifungal activity against Candida albicans cgmcc2.2086 measured after 48 hrs in presence of NH4Cl by broth microdilution method; format: functional
Escherichia coli [12] = assay: Antibacterial activity against Escherichia coli ATCC 25922 measured after 18 to 24 hrs in presence of FeCl3; format: functional
Salmonella typhimurium [13] = assay: Bactericidal activity against Salmonella typhimurium C7731 incubated for 24 hrs followed by replating on agar plate and measured after overnight incubation; format: functional; conditions: for MBC>99.9: Salmonella enterica subsp. enterica serovar Typhimurium; for MBC: Salmonella enterica, C7731, 24 h, read-out: MBC>99.9; procedure, shortened: as §3
Candida albicans [14] = assay: Antifungal activity against Candida albicans cgmcc2.2086 measured after 48 hrs in presence of CaCl by broth microdilution method; format: functional
Salmonella typhimurium [15] = assay: Antibacterial activity against Salmonella typhimurium ATCC 14028 measured after 24 hrs; format: functional; procedure, shortened: as §1
Staphylococcus aureus [16] = assay: Bactericidal activity against Staphylococcus aureus ATCC 25923 incubated for 24 hrs followed by replating on agar plate and measured after overnight incubation; format: functional
Procedure, shortened: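 After the 24 h, 37 °C MHB microdilution MIC assay, 50 μL from each well was plated on agar and incubated overnight. MBC taken as lowest peptide concentration killing >99.9% of cells. At least three independent experiments, each with three technical replicates.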

Staphylococcus aureus [17] = assay: Antibacterial activity against Staphylococcus aureus ATCC 29213 measured after 18 to 24 hrs in presence of FeCl3; format: functional
Escherichia coli [18] = assay: Bactericidal activity against Escherichia coli 078 incubated for 24 hrs followed by replating on agar plate and measured after overnight incubation; format: functional; conditions: for MBC: Escherichia coli, 078, 24 h, read-out: MBC>99.9
Procedure, shortened: (§4)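 After the 24 h, 37 °C MHB microdilution (0.5–1 × 10^5 CFU mL−1 inoculum, peptides diluted in 0.2% BSA), 50 μL from each well was plated on agar and incubated overnight. MBC was taken as the lowest concentration killing >99.9% of cells. Three or more independent experiments, each with triplicate technical replicates.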

Escherichia coli [19] = assay: Bactericidal activity against Escherichia coli ATCC 25922 incubated for 24 hrs followed by replating on agar plate and measured after overnight incubation; format: functional; conditions: for MBC: ATCC 25922, 24 h, read-out: MBC>99.9; procedure, shortened: as §4
[20] = tested on: Staphylococcus epidermidis; assay: Bactericidal activity against Staphylococcus epidermidis ATCC 12228 incubated for 24 hrs followed by replating on agar plate and measured after overnight incubation; format: functional; procedure, shortened: as §3
Staphylococcus aureus [21] = assay: Antibacterial activity against methicillin-resistant Staphylococcus aureus ATCC 43300 measured after 24 hrs; format: functional
Procedure, shortened: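 Broth microdilution modified from NCCLS. Mid-log bacteria at (0.5–1) × 10^5 CFU mL−1 in MHB, mixed with peptides serially diluted in 0.2% BSA. Incubated 24 h at 37 °C, read at A492. MIC taken as lowest concentration giving 95% growth inhibition. At least three independent experiments, each with three technical replicates.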

Escherichia coli [22] = assay: Antibacterial activity against Escherichia coli UB1005 measured after 24 hrs; format: functional; procedure, shortened: as §1
Salmonella typhimurium [23] = assay: Antibacterial activity against Salmonella typhimurium C7731 measured after 24 hrs; format: functional; procedure, shortened: as §1
[24] = Therapeutic index, ratio of MHC10 for hemolytic activity in human RBC to MIC95 against Staphylococcus aureus ATCC 29213; format: toxicity; conditions: human red blood cells (erythrocytes), read-out: TI
Procedure, shortened: (§5)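 Therapeutic index = MHC divided by MIC. MHC is the lowest concentration giving >10% lysis of human RBC (1 h, 37 °C, 1-128 µM, A576). MIC is 95% growth inhibition by broth microdilution: bacteria in MHB 24 h at 37 °C; Candida in MOPS-buffered RPMI 1640 at (0.5–1) × 10^3 CFU mL−1, 48 h at 28 °C.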

Erythrocyte = assay: Hemolytic activity in human RBC measured after 1 hr; format: ADME, cell-based
Procedure, shortened: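 Fresh healthy-donor human erythrocytes at ~1% (v/v) in PBS pH 7.4, mixed 1:1 with peptide (1–128 µM), 1 h at 37 °C. After centrifugation at 1000×g, supernatant hemoglobin read at 576 nm. Untreated cells set 0% and 0.1% Triton X-100 set 100%. MHC defined as the concentration giving >10% hemolysis. Three or more independent experiments, triplicates.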

[25] = Therapeutic index, ratio of MHC10 for hemolytic activity in human RBC to MIC95 against Staphylococcus epidermidis ATCC 12228; format: toxicity; conditions: human red blood cells (erythrocytes), read-out: TI; procedure, shortened: as §5
[26] = Salmonella enterica subsp. enterica serovar Typhimurium
[27] = Lodderomyces parapsilosis, cgmcc2.3989, 48 h
[28] = Salmonella enterica, ATCC 14028, 24 h
[29] = Salmonella enterica, C7731, 24 h

Work on GENTAMICIN yielded an MIC95 (Escherichia coli [1]) of 0.5 µM, an MIC95 (Escherichia coli [2]) of 1 µM and an MIC95 (Staphylococcus aureus [3]) of 4 µM. It also gave an MIC95 (Escherichia coli [4]) of 4 µM, an MIC95 (Candida parapsilosis) greater than 128 µM and an MIC95 (Candida albicans [5]) greater than 128 µM. It also gave an MIC95 (Candida albicans [6]) greater than 128 µM, an MIC95 (Staphylococcus aureus [7]) of 2 µM and an MBC>99.9 (Escherichia coli [8]) of 0.5 µM. The MIC95 (Escherichia coli [9]) was 0.5 µM, the MIC95 (Candida albicans [10]) was greater than 128 µM and the MIC95 (Candida albicans [11]) was greater than 128 µM. It also gave an MIC95 (Escherichia coli [12]) of 1 µM, an MBC>99.9 (Salmonella typhimurium [13]) of 2 µM and an MIC95 (Candida albicans [14]) greater than 128 µM. It also gave an MIC95 (Salmonella typhimurium [15]; [26]) of 2 µM, an MBC>99.9 (Staphylococcus aureus [16]) of 1 µM and an MIC95 (Staphylococcus aureus [17]) of 1 µM. For the same substance, the MBC>99.9 (Escherichia coli [18]) was 0.5 µM, the MBC>99.9 (Escherichia coli [19]) was 1 µM and the MBC>99.9 [20] was 2 µM. For the same substance, the MIC95 (Staphylococcus aureus [21]) was 8 µM, the MIC95 (Escherichia coli [22]) was 0.5 µM and the MIC95 (Salmonella typhimurium [23]; [26]) was 1 µM.

POLYMYXIN B showed an MIC95 (Escherichia coli [1]) of 1 µM, an MIC95 (Escherichia coli [2]) of 2 µM and an MIC95 (Staphylococcus aureus [3]) of 64 µM. It also gave an MIC95 (Escherichia coli [4]) of 4 µM, an MIC95 (Candida parapsilosis) of 8 µM and an MIC95 (Candida albicans [5]) of 32 µM. For the same substance, the MIC95 (Candida albicans [6]) was 32 µM, the MIC95 (Staphylococcus aureus [7]) was 64 µM and the MBC>99.9 (Escherichia coli [8]) was 1 µM. The MIC95 (Escherichia coli [9]) was 1 µM, the MIC95 (Candida albicans [10]) was 128 µM and the MIC95 (Candida albicans [11]) was 32 µM. The MIC95 (Escherichia coli [12]) was 2 µM, the MBC>99.9 (Salmonella typhimurium [13]) was 4 µM and the MIC95 (Candida albicans [14]) was greater than 128 µM. It also gave an MIC95 (Salmonella typhimurium [15]; [26]) of 2 µM, an MBC>99.9 (Staphylococcus aureus [16]) greater than 128 µM and an MIC95 (Staphylococcus aureus [17]) of 32 µM. It also gave an MBC>99.9 (Escherichia coli [18]) of 1 µM, an MBC>99.9 (Escherichia coli [19]) of 4 µM and an MBC>99.9 [20] of 64 µM. For the same substance, the MIC95 (Staphylococcus aureus [21]) was 64 µM, the MIC95 (Escherichia coli [22]) was 1 µM and the MIC95 (Salmonella typhimurium [23]; [26]) was 2 µM.

For H-AARIILRNRFR-NH2, the MIC95 (Escherichia coli [1]; Escherichia coli, 078, 24 h) was 16 µM, the MIC95 (Escherichia coli [2]) was 64 µM and the selectivity ratio [24] was 2. For the same substance, the MIC95 (Staphylococcus aureus [3]) was greater than 128 µM, the MIC95 (Escherichia coli [4]) was 128 µM and the MIC95 (Candida parapsilosis; [27]) was greater than 128 µM. For the same substance, the MIC95 (Candida albicans [5]; cgmcc2.2086, 48 h) was greater than 128 µM, the MIC95 (Candida albicans [6]; cgmcc2.2086, 48 h) was greater than 128 µM and the MHC10 (Erythrocyte) was greater than 128 µM. For the same substance, the MIC95 (Staphylococcus aureus [7]) was greater than 128 µM, the MBC (Escherichia coli [8]) was 32 µM and the MIC95 (Escherichia coli [9]; K99, 24 h) was 16 µM. It also gave an MIC95 (Candida albicans [10]; cgmcc2.2086, 48 h) greater than 128 µM, an MIC95 (Candida albicans [11]; cgmcc2.2086, 48 h) greater than 128 µM and an MIC95 (Escherichia coli [12]) of 32 µM. For the same substance, the MBC (Salmonella typhimurium [13]) was 128 µM, the MIC95 (Candida albicans [14]; cgmcc2.2086, 48 h) was greater than 128 µM and the selectivity ratio [25] was 2. It also gave an MIC95 (Salmonella typhimurium [15]; [28]) of 32 µM, an MIC95 (Staphylococcus aureus [17]) greater than 128 µM and an MBC (Escherichia coli [18]) of 32 µM. It also gave an MBC (Escherichia coli [19]) of 64 µM, an MIC95 (Staphylococcus aureus [21]; ATCC 43300, 24 h) greater than 128 µM and an MIC95 (Escherichia coli [22]; UB1005, 24 h) of 16 µM. It also gave an MIC95 (Salmonella typhimurium [23]; [29]) of 32 µM.

H-AARIILRPRFR-NH2 gave an MIC95 (Escherichia coli [1]; Escherichia coli, 078, 24 h) of 8 µM, an MIC95 (Escherichia coli [2]) of 16 µM and a selectivity ratio [24] of 2. For the same substance, the MIC95 (Staphylococcus aureus [3]) was greater than 128 µM, the MIC95 (Escherichia coli [4]) was 128 µM and the MIC95 (Candida parapsilosis; [27]) was greater than 128 µM. It also gave an MIC95 (Candida albicans [5]; cgmcc2.2086, 48 h) greater than 128 µM, an MIC95 (Candida albicans [6]; cgmcc2.2086, 48 h) greater than 128 µM and an MHC10 (Erythrocyte) greater than 128 µM. For the same substance, the MIC95 (Staphylococcus aureus [7]) was greater than 128 µM, the MBC (Escherichia coli [8]) was 32 µM and the MIC95 (Escherichia coli [9]; K99, 24 h) was 16 µM. For the same substance, the MIC95 (Candida albicans [10]; cgmcc2.2086, 48 h) was greater than 128 µM, the MIC95 (Candida albicans [11]; cgmcc2.2086, 48 h) was greater than 128 µM and the MIC95 (Escherichia coli [12]) was 16 µM. It also gave an MBC (Salmonella typhimurium [13]) of 32 µM, an MIC95 (Candida albicans [14]; cgmcc2.2086, 48 h) greater than 128 µM and a selectivity ratio [25] of 2. For the same substance, the MIC95 (Salmonella typhimurium [15]; [28]) was 16 µM, the MIC95 (Staphylococcus aureus [17]) was greater than 128 µM and the MBC (Escherichia coli [18]) was 16 µM. The MBC (Escherichia coli [19]) was 32 µM, the MIC95 (Staphylococcus aureus [21]; ATCC 43300, 24 h) was greater than 128 µM and the MIC95 (Escherichia coli [22]; UB1005, 24 h) was 8 µM. It also gave an MIC95 (Salmonella typhimurium [23]; [29]) of 16 µM.
